This data set can be described thus: Toxicity liver stage against HepG2, at 10uM. The class given is cell-based. Details: test concentration 10 uM, cell line HepG2-A16-CD81EGFP. The conditions noted are these: human, HepG2-A16-CD81EGFP cells; read-out: INHIBITION
In outline: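 Uninfected HepG2-A16-CD81EGFP cells, 3 × 10^3 per well, 1536-well, plated on prespotted compound at 10 μM final, parasite-free screening media added to match infected plates; puromycin 10 μM positive, DMSO 0.5% negative; run in parallel with 48 h PbLuc assay at 37 °C, 5% CO2; viability by CellTiter-Glo luminescence, normalized to controls.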
With `Cc1nc(CN2CCC23CCN(Cc2ccco2)CC3)cs1`, the cytotoxicity at 10 µM is -114%.

For `CCCNC(=O)NCc1ccccc1NS(=O)(=O)c1ccccc1`, the cytotoxicity at 10 µM worked out at 10.3%.

As for `Cc1ncc(CN(C)Cn2nc(-c3ccccc3)oc2=O)s1`, the cytotoxicity at 10 µM was -2.81%.

As to `O=C(CC1CCCO1)NCc1ccccc1Cn1cncn1` (configuration not stated), the cytotoxicity at 10 µM was -2.55%.

As for `Cc1csc(Nc2cc(C3CN(c4ccncn4)C3)nc(C)n2)n1`, the cytotoxicity at 10 µM is 11.6%.

In the case of `COc1cc(N2CCCC(c3nccn3CCN(C)C)C2)nc(N)n1` (configuration not stated), the cytotoxicity at 10 µM is -9.6%.

In the case of `COc1ccc(CCCC(=O)NCc2c(C)noc2C)cc1F`, the cytotoxicity at 10 µM was -6.35%.

On to `Cc1cccc(-n2c(C)cc(C(=O)N3CCn4c(C)nnc4C3)c2C)c1`, for which the cytotoxicity at 10 µM is -4.86%.

On to `CC(C)Cc1cc(NC(=O)c2cc(Cl)c[nH]2)n(C)n1`, for which the cytotoxicity at 10 µM is -7.94%.

Regarding `O=S(=O)(C1CC1)N1CCO[C@@H]2CN(Cc3cccs3)C[C@@H]2C1`, the cytotoxicity at 10 µM was -154%.

Regarding `Cn1cc(C(=O)N2CC[C@H](N3CCOCC3)[C@H](CCCO)C2)cn1`, the cytotoxicity at 10 µM is -158%.

On to `O=C(NC[C@H]1OC[C@@H](NCc2ccccc2F)[C@@H]1O)c1ccc(F)cc1`, for which the cytotoxicity at 10 µM was -1.26%.

On to `CCc1nc2n(n1)CC(NCc1cnn(-c3ccccc3)n1)CC2` (configuration not stated), for which the cytotoxicity at 10 µM was -3.01%.

As to `O=C(c1cc[nH]n1)N(Cc1ccc(F)cc1)CC1CC1`, the cytotoxicity at 10 µM is -10.8%.

Consider `O=C(CCN1CCOCC1)NC1CCCN(CC2CCCCC2)C1` (configuration not stated), for which the cytotoxicity at 10 µM was 1.64%.

Take `Cc1nc(C)n(CC2CCCN2Cc2cnc(C)s2)n1` (configuration not stated): the cytotoxicity at 10 µM was found to be 0.0757%.

Consider `COCCCN1Cc2cccc(NC(=O)c3ccccc3Cl)c2C1`, for which the cytotoxicity at 10 µM is -4.34%.

On to `CCOCC(=O)Nc1cc(C)cnc1OC`, for which the cytotoxicity at 10 µM is 4.04%.

Regarding `O=C1CC2(CCCNC2)C(=O)N1Cc1ccc(Cl)cc1` (configuration not stated), the cytotoxicity at 10 µM is -1.57%.

Take `CC(Nc1cccc(CN2CCOC2=O)c1)C(=O)NC(=O)NC(C)(C)C` (configuration not stated): the cytotoxicity at 10 µM is -10.9%.

For `CCCS(=O)(=O)N1CCC2(CC1)CC(=O)N(CCCc1ccccc1)C2`, the cytotoxicity at 10 µM is 8.35%.

For the compound `O=C1CC(c2ccncc2)C2(CCN(Cc3ccc(F)cc3)CC2)N1` (configuration not stated), the cytotoxicity at 10 µM came out at 1.35%.

In the case of `COCCc1noc(CN2CCCC(Cn3nc(C)nc3C)C2)n1` (configuration not stated), the cytotoxicity at 10 µM was -6.41%.

`CN1CCc2c(sc3c2C(=O)NC(C=Cc2ccccc2)N3)C1` (configuration not stated): the cytotoxicity at 10 µM was 6.33%.

`CCn1cnnc1CNC(=O)N1CCN(Cc2ccco2)CC1`: the cytotoxicity at 10 µM is -17.4%.

Regarding `Cc1ccn(CCC(=O)N2CCCC(Cc3cccnc3)C2)n1` (configuration not stated), the cytotoxicity at 10 µM was -4.47%.

Regarding `O=C(Nc1ccnc(OC2CCOC2)c1)c1cc(F)ccc1F` (configuration not stated), the cytotoxicity at 10 µM is 5.87%.

Consider `CCc1nc(C)c(C2CC(=O)Nc3c2c(-c2ccccn2)nn3C)[nH]1` (configuration not stated), for which the cytotoxicity at 10 µM was -6.37%.

For the compound `COc1cc(C(=O)Nc2nc(C)no2)cc(OC)c1Br`, the cytotoxicity at 10 µM is -8.78%.

`CC(OCC(F)(F)F)C(=O)NCc1ccc(-n2cncn2)nc1` (configuration not stated): the cytotoxicity at 10 µM is -2.55%.

Turning to `Cc1noc(C)c1CN1C[C@@H]2COC[C@H](C(=O)N3CCOCC3)[C@@H]2C1`, the cytotoxicity at 10 µM was -70%.

For the compound `O=C(O)C1c2nc[nH]c2CCN1Cc1cc(-c2ccccc2)no1` (configuration not stated), the cytotoxicity at 10 µM was -11.4%.

Regarding `CC1CCCCN1S(=O)(=O)NCCNC(=O)c1ncccc1O` (configuration not stated), the cytotoxicity at 10 µM came to 2.34%.

As to `COc1ccnc(CN2CC(=O)N(c3ccc(C)cc3)CC2C)c1OC` (configuration not stated), the cytotoxicity at 10 µM is -10.8%.

Consider `O=C(Nc1cc2c(cc1Br)OCCO2)NC1CCS(=O)(=O)C1` (configuration not stated), for which the cytotoxicity at 10 µM was -9.82%.

Consider `CC(C)N(C)S(=O)(=O)N(Cc1cccs1)CC1CCCO1` (configuration not stated), for which the cytotoxicity at 10 µM is -53.7%.

For the compound `Cc1cnn(C2CCCN(C(=O)C3=NN(C)C(=O)CC3)C2)c1` (configuration not stated), the cytotoxicity at 10 µM is -3.71%.

For `Cc1cc(CN2CCN(CC(O)c3ccc(Cl)cc3)CC2)no1` (configuration not stated), the cytotoxicity at 10 µM is -7.06%.

As for `CS(=O)(=O)N1C[C@H](C(=O)Nc2cccnc2)C[C@H]2OCC[C@H]21`, the cytotoxicity at 10 µM is 11.3%.

In the case of `O=C(O)c1nnn(Cc2cccc(C(F)(F)F)c2)c1-c1ccccn1`, the cytotoxicity at 10 µM was found to be 2.27%.

For `Cc1nc(COCC2CNCc3nccn3C2)cs1` (configuration not stated), the cytotoxicity at 10 µM was determined as 1.79%.

In the case of `O=C(c1cccc(F)c1)N1CC[C@@H]2CN(c3ncccn3)CCO[C@@H]2C1`, the cytotoxicity at 10 µM was -71.5%.

Turning to `CN1CCCN(C(=O)c2cc(CN(C)CCc3ccccc3)on2)CC1`, the cytotoxicity at 10 µM was -15.3%.

Consider `Cc1nn(C)c(N(C)C)c1CNCc1cccc(Cl)c1`, for which the cytotoxicity at 10 µM is -8.27%.

`COc1ccc(NC2CCCN(Cc3cnc(N(C)C)s3)C2)cc1` (configuration not stated): the cytotoxicity at 10 µM was found to be 0.88%.

For `COc1ccc(CNC(C)c2cnn(C)c2)cc1OC1CCCC1` (configuration not stated), the cytotoxicity at 10 µM is -0.734%.

With `O=C(NCc1ccc2c(c1)OCO2)[C@H]1C=CCN1c1ncccn1`, the cytotoxicity at 10 µM was -4.52%.

For the compound `CCC(CC)(CNC(C)=O)NC(C)c1ccccc1` (configuration not stated), the cytotoxicity at 10 µM was 4.99%.

For the compound `CCCc1nc(C)c(C(=O)NS(=O)(=O)c2cccnc2)s1`, the cytotoxicity at 10 µM was -5.8%.

Turning to `CCC(C(=O)N1CCN(S(=O)(=O)N2CCCC2)CC1)n1cccn1` (configuration not stated), the cytotoxicity at 10 µM is -8.56%.

With `Cc1nc2[nH]cnc(NCCN3CCOCC3)c-2n1`, the cytotoxicity at 10 µM was found to be 3.22%.

For the compound `CN1[C@H](Cn2cccn2)C[C@@H]2CN(Cc3cccs3)CC[C@@H]21`, the cytotoxicity at 10 µM was determined as 11.9%.

Consider `CCn1nnnc1-c1cccc(NC(=O)CCOC(C)C)c1`, for which the cytotoxicity at 10 µM is -9.8%.

For `Cc1ccccc1OCCC(=O)N1CCCC(n2cncn2)C1` (configuration not stated), the cytotoxicity at 10 µM was -17.6%.

As for `CC(=O)NCCNC(=O)C1(Oc2cccnc2C)CCNCC1`, the cytotoxicity at 10 µM amounted to 3.24%.

Turning to `Cc1nc(CN2CCOC(Cn3cncn3)C2)nc2ccccc12` (configuration not stated), the cytotoxicity at 10 µM is -0.241%.

As to `CCCN1CCC(CC(=O)N[C@H](C(=O)O)c2cccc(F)c2F)CC1`, the cytotoxicity at 10 µM came to 3.78%.

On to `Cc1nnc(SCCC(=O)N(C)Cc2ccc(F)cc2Cl)[nH]1`, for which the cytotoxicity at 10 µM was 11.4%.

As for `COc1ccccc1C1Cn2ccnc2CN1Cc1c[nH]nc1C` (configuration not stated), the cytotoxicity at 10 µM is -3.85%.

Turning to `CCc1nn(C)c(Cl)c1CN1CCCC2(C1)CN(C)C(=O)O2` (configuration not stated), the cytotoxicity at 10 µM amounted to 5.44%.

Turning to `Cc1nc(NCCN2CCCC2=O)cc(C2CN(C(C)C)CCO2)n1` (configuration not stated), the cytotoxicity at 10 µM amounted to 3.88%.

In the case of `Cc1cc(OCC(O)c2nc3c([nH]2)CC(C)(C)CNC3=O)ccc1Cl` (configuration not stated), the cytotoxicity at 10 µM is -1.57%.

`CC(=O)N1CCCN(C(=O)CN(C)c2ccc(Cl)cn2)CC1`: the cytotoxicity at 10 µM is -7.64%.

Regarding `CCc1noc(C)c1C(=O)NCCCC(CC)(CC)C1OCCO1`, the cytotoxicity at 10 µM is -10.1%.

Consider `CCCC1(CO)CCCN(c2ncnc3c2c(C)nn3C)C1` (configuration not stated), for which the cytotoxicity at 10 µM amounted to 2.72%.

As to `CCN1CCOCC12CCN(C(=O)c1ccsc1)CC2`, the cytotoxicity at 10 µM was -146%.

As for `O=C1N(c2ccsc2)CCC12CCCN(Cc1ccccn1)C2` (configuration not stated), the cytotoxicity at 10 µM was determined as 2.03%.

Take `O=C(O)c1ccc2ccc(N3CCN(CC4CC4)CC3)n2c1`: the cytotoxicity at 10 µM was determined as 7.25%.

For `CC(NC(=O)CNC(=O)OC(C)(C)C)c1ccc(Cl)s1` (configuration not stated), the cytotoxicity at 10 µM is 2.99%.

Turning to `O=C(NCC1CCC1)c1cccc(CN2CCS(=O)(=O)CC2)c1`, the cytotoxicity at 10 µM is -7.89%.

For `Cn1cc(CN2CCC3(CCC(C(=O)NCC4CC4)C3)CC2)cn1` (configuration not stated), the cytotoxicity at 10 µM was found to be 3.47%.

As for `Cn1ccnc1CCNS(=O)(=O)c1cccnc1`, the cytotoxicity at 10 µM was 10.7%.

`CCc1n[nH]c(=O)c(C(=O)N2CCOC3(CCCC3)C2)c1CC`: the cytotoxicity at 10 µM was determined as 13.3%.

Consider `Cc1ccc(CC(=O)N2CCc3nnc(N(C)C)cc3C2)cn1`, for which the cytotoxicity at 10 µM is -8.16%.

Take `CN(C)CCCNC(=O)c1ccccc1NC(=O)c1cc(Cl)ccc1Cl`: the cytotoxicity at 10 µM was -17%.

As for `Cn1ncnc1NCc1ccccc1Cl`, the cytotoxicity at 10 µM is -8.04%.

In the case of `Cc1ccc(C(=O)N(CCC#N)Cc2ccccn2)cc1C`, the cytotoxicity at 10 µM stood at 0.665%.

`Cc1nc[nH]c1C(=O)N1CCCC2(CN(C)C(=O)O2)C1` (configuration not stated): the cytotoxicity at 10 µM amounted to 1.2%.

In the case of `O=C(NCC1(c2cccs2)CCCCC1)N1CCOC(CO)C1` (configuration not stated), the cytotoxicity at 10 µM stood at 0.75%.

`OCCc1cc(CC2(NCc3ccncc3)COC2)no1`: the cytotoxicity at 10 µM is -3.56%.

As for `Cc1cc(CN2CCN(CC(O)c3cccc(F)c3)CC2)no1` (configuration not stated), the cytotoxicity at 10 µM was -12.2%.

As to `CC(=O)c1cccc(OCC(=O)NS(=O)(=O)c2cccs2)c1`, the cytotoxicity at 10 µM was -10.5%.

For the compound `C[C@@H]1CN(C(=O)Cn2ccc3ncccc3c2=O)C[C@H](C)O1`, the cytotoxicity at 10 µM was -5.64%.

Take `CC(=O)c1sc(Nc2ccc(Cl)cn2)nc1C`: the cytotoxicity at 10 µM was determined as 41.9%.

For `Cc1cc(C(=O)N2CCC(O)(Cn3c(C)cc4ccncc43)CC2)on1`, the cytotoxicity at 10 µM was 9.55%.

`CCOCC1CN(C(=O)c2ccoc2C)Cc2cnn(C)c21` (configuration not stated): the cytotoxicity at 10 µM was -2.48%.

Turning to `CN(C)CCN1CCN(C)C2(CCN(c3nccs3)CC2)C1=O`, the cytotoxicity at 10 µM was -1.92%.

Regarding `Cc1ccc(C)c(C(=O)N2CCC3(CCC(=O)N(CC(N)=O)C3)CC2)c1`, the cytotoxicity at 10 µM was determined as 17.7%.

With `c1cnc2c(c1)CN(C1CCOC1)CCN2CC1CC1` (configuration not stated), the cytotoxicity at 10 µM was 4.92%.

With `CCS(=O)(=O)N1CCOCC2(CCN(c3ccccn3)C2)C1` (configuration not stated), the cytotoxicity at 10 µM is 5.66%.

Take `CNc1ccc(CC2CCCN(C(=O)c3cnc(C)nc3)C2)nn1` (configuration not stated): the cytotoxicity at 10 µM was -1.2%.

Consider `Cc1nnc(N2CCc3cncnc3C2)c(C#N)c1C`, for which the cytotoxicity at 10 µM is -154%.

Turning to `N#Cc1ccccc1C(=O)N1C[C@@H]2CC[C@H]1CN(c1ncccn1)C2`, the cytotoxicity at 10 µM came to 2.43%.

On to `Cc1nc(CN2CCCC(N(C)Cc3cscn3)C2)no1` (configuration not stated), for which the cytotoxicity at 10 µM amounted to 16.8%.

With `CN(C)C(=O)CN1C[C@H]2CC[C@@H](C1)N(Cc1c(F)cccc1Cl)C2`, the cytotoxicity at 10 µM was 5.48%.

Regarding `Cc1n[nH]c(C2CN(C(=O)c3ccon3)CCO2)n1` (configuration not stated), the cytotoxicity at 10 µM is -8.27%.

On to `Cc1cccc(OCCC(=O)NCC(C)(C)C(N)=O)c1`, for which the cytotoxicity at 10 µM is -6.38%.

The values above are taken from ChEMBL document CHEMBL4513216, “Probing the Open Global Health Chemical Diversity Library for Multistage-Active Starting Points for Next-Generation Antimalarials” (ACS Infect Dis, 2020).
